Converted amounts (≈) assume the structure as drawn.
How the values were obtained:
[1] = tested on: Staphylococcus epidermidis; experiment: (§1) Minimum concentration required to prevent the growth of multiply resistant Staphylococcus epidermidis (MRSE) coag.-neg. Staph. A0244; format: functional
Procedure, shortened: (§2)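 Agar dilution susceptibility testing per NCCLS guidelines against resistant clinical isolates, with nonresistant ATCC stock strains run as controls. Plates were read at 19–24 h of incubation. MIC reported in µg/mL.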

[2] = tested on: Listeria monocytogenes; experiment: Minimum concentration required to prevent the growth of Listeria monocytogenes strain A0182; format: functional
Procedure, shortened: (§3)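 Agar dilution susceptibility testing per NCCLS guidelines, covering clinical isolates (including resistant phenotypes) and nonresistant ATCC stock strains as controls. Plates read after 19–24 h of incubation. MIC reported in μg/mL.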

[3] = tested on: Enterococcus faecium; experiment: Minimum concentration required to prevent the growth of vancomycin resistant (VanA) Enterococcus faecium strain A2320; format: functional; procedure, shortened: as §2
[4] = tested on: Enterococcus faecium; experiment: Minimum concentration required to prevent the growth of vancomycin resistant (VanB) Enterococcus faecium strain A1087; format: functional; procedure, shortened: as §2
[5] = tested on: Klebsiella oxytoca; experiment: Minimum concentration required to prevent the growth of cipro resistant (Cipro-R) Klebsiella oxytoca strain A3530
[6] = tested on: Escherichia coli; experiment: Minimum concentration required to prevent the growth of nonresistant stock Escherichia coli strain 25922 from American Type Culture Collection (ATCC); format: functional; conditions: ATCC25922; procedure, shortened: as §3
[7] = tested on: Enterococcus faecalis; experiment: Minimum concentration required to prevent the growth of high level gentamicin and beta- lactamase resistant (HLGR, BLA+) Enterococcus faecalis strain A0090; format: functional; procedure, shortened: as §2
[8] = tested on: Staphylococcus aureus; experiment: Minimum concentration required to prevent the growth of multiply resistant (MRSA) Staphylococcus aureus strain A0171; format: functional; procedure, shortened: as §2
[9] = tested on: Escherichia coli; experiment: Minimum concentration required to prevent the growth of cipro resistant (Cipro-R) Escherichia coli strain A3228; format: functional; procedure, shortened: as §3
[10] = tested on: Staphylococcus aureus; experiment: Minimum concentration required to prevent the growth of multiply resistant (MRSA) and cipro resistant (Cipro-R) Staphylococcus aureus strain A2043; format: functional; procedure, shortened: as §2
[11] = tested on: Staphylococcus epidermidis; experiment: Minimum concentration required to prevent the growth of multiply resistant Staphylococcus epidermidis (MRSE) and cipro resistant (Cipro-R) coag.-neg. Staph. A0247; format: functional; procedure, shortened: as §2
[12] = tested on: Enterococcus faecalis; experiment: Minimum concentration required to prevent the growth of vancomycin resistant (VanA) Enterococcus faecalis strain A0402; format: functional; procedure, shortened: as §2
[13] = tested on: Enterococcus faecalis; experiment: Minimum concentration required to prevent the growth of vancomycin resistant (VanB) Enterococcus faecalis strain A1081; format: functional; procedure, shortened: as §2
[14] = tested on: Escherichia coli; experiment: Minimum concentration required to prevent the growth of cipro resistant (Cipro-R) Escherichia coli strain AA; format: functional; procedure, shortened: as §3
[15] = tested on: Staphylococcus aureus; experiment: Minimum concentration required to prevent the growth of multiply resistant (MRSA) Staphylococcus aureus strain A0170; format: functional; procedure, shortened: as §2
[16] = tested on: Staphylococcus epidermidis; experiment: Minimum concentration required to prevent the growth of multiply resistant Staphylococcus epidermidis (MRSE) coag.-neg. Staph. A0245; format: functional; procedure, shortened: as §2
[17] = tested on: Pseudomonas aeruginosa; experiment: Minimum concentration required to prevent the growth of Pseudomonas aeruginosa strain 28245; format: functional; procedure, shortened: as §3
[18] = tested on: Enterococcus faecalis; experiment: Minimum concentration required to prevent the growth of nonresistant stock strain Enterococcus faecalis 51299 from American Type Culture Collection (ATCC); format: functional; procedure, shortened: as §2
[19] = tested on: Klebsiella pneumoniae; experiment: Minimum concentration required to prevent the growth of cipro resistant (Cipro-I) Klebsiella pneumoniae strain AM; format: functional; procedure, shortened: as §2
[20] = tested on: Enterococcus faecalis; experiment: Minimum concentration required to prevent the growth of vancomycin resistant (VanB) Enterococcus faecalis strain A1079; format: functional; procedure, shortened: as §2
[21] = tested on: Listeria monocytogenes; experiment: Minimum concentration required to prevent the growth of Listeria monocytogenes strain A0183; format: functional; procedure, shortened: as §3
[22] = tested on: Staphylococcus aureus; experiment: Minimum concentration required to prevent the growth of multiply resistant (MRSA) and cipro resistant (Cipro-R) Staphylococcus aureus strain A2800; format: functional; procedure, shortened: as §2
[23] = tested on: Pseudomonas aeruginosa; experiment: Minimum concentration required to prevent the growth of Pseudomonas aeruginosa strain 28215; format: functional; procedure, shortened: as §3
[24] = tested on: Enterococcus faecalis; experiment: Minimum concentration required to prevent the growth of vancomycin resistant (VanA) Enterococcus faecalis strain A0401; format: functional; procedure, shortened: as §2
[25] = tested on: Enterococcus faecium; experiment: Minimum concentration required to prevent the growth of vancomycin resistant (VanB) Enterococcus faecium strain A0803; format: functional; procedure, shortened: as §2
[26] = tested on: Enterococcus faecalis; experiment: Minimum concentration required to prevent the growth of high level gentamicin and beta- lactamase resistant (HLGR, BLA+) Enterococcus faecalis strain A0089; format: functional; procedure, shortened: as §2
[27] = tested on: Enterococcus faecium; experiment: Minimum concentration required to prevent the growth of nonresistant stock strain Enterococcus faecium 19434 from American Type Culture Collection (ATCC); format: functional; procedure, shortened: as §3
[28] = tested on: Enterococcus faecalis; experiment: Minimum concentration required to prevent the growth of nonresistant stock strain Enterococcus faecalis 29212 from American Type Culture Collection (ATCC); format: functional; procedure, shortened: as §2
[29] = tested on: Escherichia coli; experiment: Minimum concentration required to prevent the growth of cipro resistant (Cipro-R) Escherichia coli strain A3529; format: functional; procedure, shortened: as §3
[30] = tested on: Enterococcus faecium; experiment: Minimum concentration required to prevent the growth of vancomycin resistant (VanA) Enterococcus faecium strain A1745; format: functional; procedure, shortened: as §2
[31] = tested on: Staphylococcus epidermidis; experiment: Minimum concentration required to prevent the growth of multiply resistant Staphylococcus epidermidis (MRSE) and cipro resistant (Cipro-R) coag.-neg. Staph. A0248; format: functional; procedure, shortened: as §2
[32] = tested on: Klebsiella oxytoca; experiment: Minimum concentration required to prevent the growth of cipro resistant (Cipro-I) Klebsiella oxytoca strain A3530; format: functional; procedure, shortened: as §2
[33] = tested on: Staphylococcus aureus; experiment: Minimum concentration required to prevent the growth of nonresistant stock strain Staphylococcus aureus 29213 from American Type Culture Collection (ATCC)
[34] = tested on: Staphylococcus epidermidis; experiment: as §1
[35] = tested on: Staphylococcus aureus; experiment: Minimum concentration required to prevent the growth of nonresistant stock strain Staphylococcus aureus 29213 from American Type Culture Collection (ATCC); remark: listed apart in the source
[36] = Staphylococcus epidermidis, read-out: MIC
[37] = Listeria monocytogenes, read-out: MIC
[38] = Enterococcus faecium, read-out: MIC
[39] = Staphylococcus aureus, read-out: MIC
[40] = Enterococcus faecalis, read-out: MIC
[41] = Escherichia coli, read-out: MIC
[42] = Klebsiella pneumoniae, read-out: MIC
[43] = Pseudomonas aeruginosa, read-out: MIC

O=C(O)c1cn(C2CC2)c2cc(N3CCN(C4OC(CO)C(O)C(O)C4O)CC3)c(F)cc2c1=O (stereo in doubt; form 1)
MIC [1, 36]: 1 µg/mL (≈ 2.03 µM) | MIC [2, 37]: 2 µg/mL (≈ 4.05 µM) | MIC [3]: > 32 µg/mL | MIC [4, 38]: 4 µg/mL (≈ 8.11 µM) | MIC [5]: 8 µg/mL (≈ 16.2 µM) | MIC [6]: < 0.03 µg/mL | MIC [7]: 1 µg/mL (≈ 2.03 µM) | MIC [8, 39]: 0.5 µg/mL (≈ 1.01 µM) | MIC [9]: > 32 µg/mL | MIC [10]: > 32 µg/mL | MIC [11]: > 32 µg/mL | MIC [12, 40]: 2 µg/mL (≈ 4.05 µM) | MIC [13, 40]: 0.5 µg/mL (≈ 1.01 µM) | MIC [14, 41]: 8 µg/mL (≈ 16.2 µM) | MIC [15, 39]: 0.5 µg/mL (≈ 1.01 µM) | MIC [16, 36]: 0.5 µg/mL (≈ 1.01 µM) | MIC [17]: 1 µg/mL (≈ 2.03 µM) | MIC [18, 40]: 0.5 µg/mL (≈ 1.01 µM) | MIC [19, 42]: 2 µg/mL (≈ 4.05 µM) | MIC [20]: 1 µg/mL (≈ 2.03 µM) | MIC [21, 37]: 2 µg/mL (≈ 4.05 µM) | MIC [22]: > 32 µg/mL | MIC [23, 43]: 0.25 µg/mL (≈ 0.507 µM) | MIC [24, 40]: 2 µg/mL (≈ 4.05 µM) | MIC [25, 38]: 4 µg/mL (≈ 8.11 µM) | MIC [26, 40]: 2 µg/mL (≈ 4.05 µM) | MIC [27, 38]: 8 µg/mL (≈ 16.2 µM) | MIC [28]: 1 µg/mL (≈ 2.03 µM) | MIC [29, 41]: 32 µg/mL (≈ 64.8 µM) | MIC [30]: > 32 µg/mL | MIC [31]: > 32 µg/mL

O=C(O)c1cn(C2CC2)c2cc(N3CCN(C4OC(CO)C(O)C(O)C4O)CC3)c(F)cc2c1=O (stereo in doubt; form 2)
MIC [1]: 1 µg/mL (≈ 2.03 µM) | MIC [2]: 2 µg/mL (≈ 4.05 µM) | MIC [32]: 8 µg/mL (≈ 16.2 µM) | MIC [8]: 0.5 µg/mL (≈ 1.01 µM) | MIC [12]: 1 µg/mL (≈ 2.03 µM) | MIC [13]: 0.5 µg/mL (≈ 1.01 µM) | MIC [14]: 8 µg/mL (≈ 16.2 µM) | MIC [15]: 0.5 µg/mL (≈ 1.01 µM) | MIC [16]: 0.5 µg/mL (≈ 1.01 µM) | MIC [17]: 4 µg/mL (≈ 8.11 µM) | MIC [18]: 1 µg/mL (≈ 2.03 µM) | MIC [19]: 2 µg/mL (≈ 4.05 µM) | MIC [21]: 2 µg/mL (≈ 4.05 µM) | MIC [23]: 0.5 µg/mL (≈ 1.01 µM) | MIC [24]: 2 µg/mL (≈ 4.05 µM) | MIC [25]: 2 µg/mL (≈ 4.05 µM) | MIC [26]: 1 µg/mL (≈ 2.03 µM) | MIC [27]: 8 µg/mL (≈ 16.2 µM) | MIC [29]: 32 µg/mL (≈ 64.8 µM) | MIC [30]: > 32 µg/mL

O=C(O)c1cn(C2CC2)c2cc(N3CCN(C4OC(CO)C(O)C(O)C4O)CC3)c(F)cc2c1=O (stereo in doubt; form 3)
MIC [1]: 1 µg/mL (≈ 2.03 µM) | MIC [2]: 2 µg/mL (≈ 4.05 µM) | MIC [4]: 4 µg/mL (≈ 8.11 µM) | MIC [6]: < 0.03 µg/mL | MIC [32]: 8 µg/mL (≈ 16.2 µM) | MIC [8]: 0.5 µg/mL (≈ 1.01 µM) | MIC [9]: > 32 µg/mL | MIC [10]: > 32 µg/mL | MIC [11]: > 32 µg/mL | MIC [13]: 1 µg/mL (≈ 2.03 µM) | MIC [14]: 8 µg/mL (≈ 16.2 µM) | MIC [15]: 0.5 µg/mL (≈ 1.01 µM) | MIC [16]: 0.5 µg/mL (≈ 1.01 µM) | MIC [17]: 4 µg/mL (≈ 8.11 µM) | MIC [19]: 4 µg/mL (≈ 8.11 µM) | MIC [21]: 2 µg/mL (≈ 4.05 µM) | MIC [22]: > 32 µg/mL | MIC [23]: 0.5 µg/mL (≈ 1.01 µM) | MIC [25]: 4 µg/mL (≈ 8.11 µM) | MIC [27]: 8 µg/mL (≈ 16.2 µM) | MIC [29]: 32 µg/mL (≈ 64.8 µM) | MIC [30]: > 32 µg/mL | MIC [31]: > 32 µg/mL

Cl.O=C(O)c1cn(C2CC2)c2cc(N3CCNCC3)c(F)cc2c1=O [CIPROFLOXACIN HYDROCHLORIDE]
MIC [1]: 1 µg/mL | MIC [2]: 1 µg/mL | MIC [2, 37]: 1 µg/mL | MIC [4]: 4 µg/mL | MIC [4, 38]: 4 µg/mL | MIC [7]: 1 µg/mL | MIC [8]: 0.5 µg/mL | MIC [8, 39]: 0.5 µg/mL | MIC [12, 40]: 1 µg/mL | MIC [13]: 0.5 µg/mL | MIC [13, 40]: 0.5 µg/mL | MIC [15]: 0.5 µg/mL | MIC [15, 39]: 0.25 µg/mL | MIC [16]: 0.5 µg/mL | MIC [16, 36]: 0.5 µg/mL | MIC [17, 43]: 1 µg/mL | MIC [18, 40]: 1 µg/mL | MIC [19]: 2 µg/mL | MIC [19, 42]: 2 µg/mL | MIC [20]: 1 µg/mL | MIC [21]: 1 µg/mL | MIC [21, 37]: 1 µg/mL | MIC [33]: 0.5 µg/mL | MIC [24]: 1 µg/mL | MIC [24, 40]: 2 µg/mL | MIC [25]: 2 µg/mL | MIC [25, 38]: 2 µg/mL | MIC [26]: 1 µg/mL | MIC [26, 40]: 2 µg/mL | MIC [34]: 1 µg/mL | MIC [35]: 0.5 µg/mL | MIC [27]: 8 µg/mL | MIC [27, 38]: 8 µg/mL | MIC [28]: 1 µg/mL
